Shown are actives, neighbours in structure and some others; about 1.8% of the full set was active somewhere.
LANA-H2B inh = blocks KSHV LANA binding to histone H2A/H2B | inhibition, % (concentration not given with the values) | cell-free LANA-H2A/H2B peptide, fluorescence polarization | Q9QR71 | 0.6% of 320,000 active | AID 2629; in the data active = inhibition mostly above about 10%, no sharp cut-off; inactive = mostly below about 6.7%
HKDC1 inh = inhibitors of human hexokinase HKDC1 | recombinant HKDC1, G6PDH/diaphorase resazurin coupled fluorescence | inhibition, % at 20 µM | 0.16% of 340,000 active | AID 493160;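 active = inhibition above about 35% when tested at 20 µM, limit read from the data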;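 note: plate controls were DMSO wells with enzyme for no effect and DMSO wells lacking enzyme for full effect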
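Assay system – recombinant HKDC1 (HK5) hexokinase enzyme, produced in-house · Input – HKDC1 at 5 µg/mL · Reagent – glucose plus 1 mM ATP as hexokinase substrates · Timing – 90 min reaction incubation at room temperature, dark · Measured by – G6PDH/diaphorase-coupled fluorescence, 1 mM NADP, 100 µM resazurin, 525/613 nm · Benchmarks – DMSO-enzyme wells negative, buffer-substituted wells positive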
HDAC3 inh = human HDAC3 inhibition. O15379. recombinant HDAC3, fluorogenic peptide/trypsin coupled, fluorescence. inhibition, % at 8.3 µM. 0.15% of 320,000 active. AID 2718; in the data active = inhibition above about 26%, passing the limit was not always enough; inconclusive = no clear call, values can overlap the other calls
Target sequence (O15379 whole entry, looked up): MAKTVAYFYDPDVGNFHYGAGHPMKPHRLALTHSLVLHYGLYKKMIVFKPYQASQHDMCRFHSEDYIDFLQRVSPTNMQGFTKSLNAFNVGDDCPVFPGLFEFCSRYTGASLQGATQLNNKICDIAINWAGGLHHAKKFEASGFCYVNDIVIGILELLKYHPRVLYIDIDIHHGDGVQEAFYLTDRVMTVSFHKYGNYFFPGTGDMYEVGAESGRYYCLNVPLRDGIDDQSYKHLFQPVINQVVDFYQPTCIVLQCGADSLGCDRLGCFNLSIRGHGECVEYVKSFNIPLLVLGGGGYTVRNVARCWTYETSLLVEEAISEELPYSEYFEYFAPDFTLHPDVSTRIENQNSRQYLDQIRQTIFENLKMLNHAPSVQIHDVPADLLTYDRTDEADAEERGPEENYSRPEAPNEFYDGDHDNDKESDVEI
ATG4B inh = ATG4B (human) cysteine protease inhibition. AID 504462. Q9Y4P1. 0.51% of 340,000 active. ATG4B cleavage of LC3-PLA2, NBD-HPC fluorescence, 1 h. inhibition, % at 8.33 µM; in the data active = inhibition above about 40%
Bfl-1 A1 inh = inhibitors of the anti-apoptotic protein A1, read as caspase activation. MEF A1-2A-BIM cells, Caspase-Glo 3/7 luminescence, 3 h; percent of clofoctol response, vehicle zero. caspase activation, % (test concentration not listed). 0.066% of 330,000 active. AID 2462;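 active = over half of replicate activation scores above 10%, or exactly half above 10 with the replicate mean above 10; inconclusive = replicate mean below 10 yet half the replicates above 10; inactive = over half of replicates below 10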
AI-2 QS modul = Vibrio harveyi AI-2 quorum sensing modulation; Vibrio harveyi JMH597 AI-2 luminescence/OD600 ratio, 9 h; active compounds read low; strain lacks LuxN and CqsS sensors; 0 = neutral-control median; activity change, % at 7.5 µM; 0.4% of 300,000 active; AID 2094; in the data active = activity change below about -75%, passing the limit was not always enough; inconclusive = no clear call, values can overlap the other calls;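 note: luminescence divided by OD600 gain over 9 h not by final OD600 alone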
JMH597 growth rt = retest: inhibitors of Vibrio harveyi JMH597 growth; 1% of 750 active; OD600 absorbance, 9 h; lacks LuxN and CqsS sensors; shares compounds with AI-2 QS modul; growth inhibition, % at 7.5 µM;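 active = every replicate shows growth inhibition above 50%; inconclusive = at least half, but not all, replicates pass that cutoff; inactive = fewer than half of replicates pass it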
BB721 lum counter = retest counter-screen: lowers luminescence of constitutive-QS Vibrio harveyi BB721; AID 2727; 95% of 750 active; shares compounds with AI-2 QS modul; 9 h; inhibition, % at 7.5 µM;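 active = inhibition above about 80% in every replicate, not just on average, limit read from the data; inconclusive = at least half of replicates past the limit, but not all; inactive = fewer than half of replicates past the limit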
BB721 growth = retest: blocks Vibrio harveyi BB721 growth; shares compounds with AI-2 QS modul; OD600 absorbance, 9 h; growth inhibition, % at 7.5 µM; 3% of 750 active;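 active = every replicate shows growth inhibition above 50%; inconclusive = at least half but not all replicates above 50% inhibition; inactive = under half of replicates above 50% inhibition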
AI-2 QS JMH597 = Vibrio harveyi AI-2 signaling luminescence modulation – JMH597 strain, confirmation; shares compounds with AI-2 QS modul; Vibrio harveyi JMH597 AI-2 quorum sensing luminescence, 9 h; luxN and CqsS knockout, AI-2 only; inhibition, % at 7.5 µM; 97% of 750 active;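 active = every replicate shows more than 75% inhibition of signal versus neutral control wells; inconclusive = half to three quarters of replicates exceed 75% inhibition; inactive = fewer than half of replicates exceed 75% inhibition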
An asterisk follows results filed as active; i = inactive; ? = inconclusive; nt = no result shown.

SMILES	LANA-H2B inh	HKDC1 inh	HDAC3 inh	ATG4B inh	Bfl-1 A1 inh	AI-2 QS modul	JMH597 growth rt	BB721 lum counter	BB721 growth	AI-2 QS JMH597
Cn1c(=O)n(C)c2cc(NC(=O)CCl)ccc21	0	0	-8	-5	0	-88*	16	87*	42	89*
C=CCNC(=S)N/N=C/c1ccc(C)c([N+](=O)[O-])c1	-3	6	9	-1	-1	nt	nt	nt	nt	nt
O=C(NCCN1CCOCC1)c1ccc(Cl)c([N+](=O)[O-])c1	-2	-3	11	4	1	?	4	-6	-16	5
COc1cccc(NC(=O)CCC(=O)Nc2cccc(OC)c2)c1	-1	-8	2	-13	1	25	nt	nt	nt	nt
Cc1cccc(NC(=O)c2nc[nH]c2C(=O)NCCCCNC(=O)c2[nH]cnc2C(=O)Nc2cccc(C)c2)c1	4	2	-2	4	-2	nt	nt	nt	nt	nt
CC1(c2ccc(OC(F)F)cc2)NC(=O)N(CC(=O)Nc2ccc3c(c2)OCO3)C1=O (stereo not given)	-1	6	4	5	0	-94*	-4	96*	-11	97*
O=C(/C=C/c1ccc(F)cc1)NCCC1=CCCCC1	1	-3	3	9	1	-89*	?	97*	25	98*
O=C(CCC(=O)N1CCOCC1)NCc1cccc(C(F)(F)F)c1	22*	-7	3	0	1	nt	nt	nt	nt	nt
O=C(NCc1ccc(Cl)cc1)Nc1ccc(F)cc1	-3	1	6	8	1	?	-19	96*	-8	96*
O=S(=O)(CCN1CCCCC1)CCS(=O)(=O)CCN1CCCCC1	nt	-2	nt	-1	nt	nt	nt	nt	nt	nt
Cc1ccc(OCC(=O)Nc2ccc(S(=O)(=O)N3CCCC3)cc2)cc1	2	0	?	-7	-1	?	46	92*	29	99*
Cc1ccc(NS(=O)(=O)c2ccc(Br)cc2)nc1	3	-5	-12	12	0	19	nt	nt	nt	nt
Cc1nc(-c2cccnc2)sc1C(=O)Nc1cccc(C(F)(F)F)c1	6	-4	-6	-7	nt	-86*	-15	85*	10	89*
COc1ccc(-c2nnc(SCC(=O)N3CCCC3)o2)c(OC)c1	-1	-4	4	-4	1	12	nt	nt	nt	nt
NS(=O)(=O)c1ccc(N/N=C/c2ccc(O)cc2O)c([N+](=O)[O-])c1	-3	1	-1	-5	0	20	nt	nt	nt	nt
CCSc1nsc(NC(=O)Nc2ccc(F)cc2F)n1	-2	7	-1	6	-4	?	82*	94*	?	99*
COc1ccc(NC(=O)CN2C(=O)NC(C)(c3ccccc3)C2=O)cc1Cl (stereo not given)	7	-2	1	0	1	-95*	24	96*	14	98*
Cc1cccc(C)c1-c1ccc(CN2C(CC(C)C)C(=O)N(Cc3cn(CC4CCCCC4)nn3)CCS2(=O)=O)cc1 (stereo not given)	nt	-1	nt	-4	nt	nt	nt	nt	nt	nt
CCc1nnc(NC(=O)CSc2ccc(-c3ccco3)nn2)s1	3	-6	8	-10	0	-83*	15	94*	14	96*
CN(C)C(CNC(=S)Nc1ccc(Cl)cc1)c1cccnc1 (stereo not given)	-2	-6	-7	-4	1	-1	nt	nt	nt	nt
O=C1c2ccccc2C(=O)N1C/C=C/c1ccccc1	1	1	6	-7	0	7	nt	nt	nt	nt
Cc1nc(-c2c(C(=O)NNC(=O)Nc3c(C)cccc3C)noc2C)cs1	2	-4	0	-2	1	-9	nt	nt	nt	nt
CC(C)CC(=O)/C=C/n1c(=S)oc2ccccc21	i	3	3	0	0	-86*	29	93*	31	93*
O=C(/C=C/c1cccs1)NCc1ccccc1	0	0	3	0	0	-90*	9	97*	5	97*
O=C(COc1ccccc1)Nc1ccc(S(=O)(=O)NCc2ccco2)cc1	-3	3	1	-9	1	-97*	13	100*	-57	100*
SMILES	LANA-H2B inh	HKDC1 inh	HDAC3 inh	ATG4B inh	Bfl-1 A1 inh	AI-2 QS modul	JMH597 growth rt	BB721 lum counter	BB721 growth	AI-2 QS JMH597
Cc1ccc(CNC(=O)Nc2cccs2)cc1	-2	-7	4	5	0	-82*	15	95*	25	95*
O=C(COC(=O)c1ccc(Br)o1)Nc1ccc(S(=O)(=O)N2CCCC2)cc1	3	0	6	-15	0	-94*	0	99*	-4	100*
COc1cccc(NC(=O)Cc2ccc3ccccc3c2)c1	-5	-3	2	1	-1	-84*	22	89*	14	92*
CCCCCC(=O)NC(=S)Nc1ccc2oc(=O)ccc2c1	4	2	-8	5	1	-90*	19	99*	40	98*
CC(C)CC(=O)N1CCN(C(=O)c2ccc(F)cc2)CC1	16*	-5	-10	3	0	19	nt	nt	nt	nt
Cc1ccc(NC(=O)CCCC2CCCCC2)c(O)c1	3	3	0	-6	-1	-91*	-16	97*	1	98*
Cc1sc2ncnc(-n3cnc4ccccc43)c2c1C	83*	-5	-8	0	-1	-10	nt	nt	nt	nt
O=C(NCc1cccs1)Nc1ccc(Cl)cc1	-5	5	-2	26	0	?	34	94*	60*	91*
CN(C)S(=O)(=O)c1ccc(Oc2ccccc2)cc1	2	4	-3	-7	1	-93*	-8	84*	-56	99*
CC(NC(=O)[C@H](C)NC(=O)[C@@H]1CSC2c3ccccc3C(=O)N21)c1ccccc1 (stereo not given in full)	3	-5	-3	-11	-2	5	nt	nt	nt	nt
COc1ccc(CC(=O)NCc2nnc(SCC(=O)Nc3ccc(OC)cc3)n2C)cc1	0	-12	3	-5	0	8	nt	nt	nt	nt
